According to ChEMBL document CHEMBL4706680, “Small-Molecule HSP27 Inhibitor Abolishes Androgen Receptors in Glioblastoma” (J Med Chem, 2021):
Calls of active or inactive are those of the source. No cut-off for these calls is given here.

Assays:
[1] = Toxicity in CD1 mouse assessed as induction of dehydration at 80 mg/kg/day, ip administered thrice weekly and observed at day 5 to 7; assay type: organism-based; conditions: in vivo, 72 h, time 3 day
In short: (§1)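 Male CD-1 mice, four per group, given 80 mg/kg in PBS IP three times weekly; vehicle DMSO. Mice were euthanized when toxicity signs appeared, otherwise at day 10. Body weight was recorded at first and last dosing days. Non-fasted cardiac blood was taken after euthanasia for an automated hematology analyzer.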

[2] = Toxicity in CD1 mouse assessed as effect on MCV count at 80 mg/kg/day, ip administered thrice weekly by hematology analyzer; assay type: organism-based; conditions: in vivo, 72 h, time 3 day; in short: as §1
[3] = Toxicity in CD1 mouse assessed as effect on RBC count at 80 mg/kg/day, ip administered thrice weekly by hematology analyzer; assay type: organism-based; conditions: in vivo, 72 h, time 3 day; in short: as §1
[4] = Toxicity in CD1 mouse assessed as effect on MPV at 80 mg/kg/day, ip administered thrice weekly by hematology analyzer; assay type: organism-based; conditions: in vivo, 72 h, time 3 day; in short: as §1
[5] = Toxicity in CD1 mouse assessed as effect on hematocrit count at 80 mg/kg/day, ip administered thrice weekly by hematology analyzer; assay type: organism-based; conditions: in vivo, 72 h, time 3 day; in short: as §1
[6] = Toxicity in CD1 mouse assessed as effect on hemoglobin count at 80 mg/kg/day, ip administered thrice weekly by hematology analyzer; assay type: organism-based; conditions: in vivo, 72 h, time 3 day; in short: as §1
[7] = test system: T98G; assay: Antiproliferative activity against human T98G cells overexpressing AR assessed as reduction in cell viability incubated for 48 hrs by MTT assay; assay type: functional, cell-based
In short: (§2)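 MTT assay; 3000 cells/well in RPMI 1640 or DMEM with 10% FBS, seeded 24 h, then exposed 48 h to a range of concentrations in DMSO (final ≤0.1%); vehicle controls. MTT 1 mg/mL for 2 h at 37 °C, dye dissolved in DMSO, absorbance 570 nm; eight replicates; IC50 by nonlinear regression.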

[8] = Toxicity in CD1 mouse assessed as effect on eosinophil count at 80 mg/kg/day, ip administered thrice weekly by hematology analyzer; assay type: organism-based; conditions: in vivo, 72 h, time 3 day; in short: as §1
[9] = Toxicity in CD1 mouse assessed as effect on PLT at 80 mg/kg/day, ip administered thrice weekly by hematology analyzer; assay type: organism-based; conditions: in vivo, 72 h, time 3 day; in short: as §1
[10] = Toxicity in CD1 mouse assessed as effect on lymphocyte at 80 mg/kg/day, ip administered thrice weekly by hematology analyzer; assay type: organism-based; conditions: in vivo, 72 h, time 3 day; in short: as §1
[11] = Toxicity in CD1 mouse assessed as effect on neutrophils count at 80 mg/kg/day, ip administered thrice weekly by hematology analyzer; assay type: organism-based; conditions: in vivo, 72 h, time 3 day; in short: as §1
[12] = Toxicity in CD1 mouse assessed as effect on monocytes at 80 mg/kg/day, ip administered thrice weekly by hematology analyzer; assay type: organism-based; conditions: in vivo, 72 h, time 3 day; in short: as §1
[13] = Toxicity in CD1 mouse assessed as effect on MCH count at 80 mg/kg/day, ip administered thrice weekly by hematology analyzer; assay type: organism-based; conditions: in vivo, 72 h, time 3 day; in short: as §1
[14] = test system: U-251; assay: Antiproliferative activity against human U-251 cells assessed as reduction in cell viability incubated for 48 hrs by MTT assay; assay type: functional, cell-based; conditions: U-251, 48 h; in short: as §2
[15] = Toxicity in CD1 mouse assessed as effect on WBC count at 80 mg/kg/day, ip administered thrice weekly by hematology analyzer; assay type: organism-based; conditions: in vivo, 72 h, time 3 day; in short: as §1
[16] = test system: A 172; assay: Antiproliferative activity against human A 172 cells assessed as reduction in cell viability incubated for 48 hrs by MTT assay; assay type: functional, cell-based; conditions: A 172, 48 h; in short: as §2
[17] = Toxicity in CD1 mouse assessed as effect on MCHC count at 80 mg/kg/day, ip administered thrice weekly by hematology analyzer; assay type: organism-based; conditions: in vivo, 72 h, time 3 day; in short: as §1
[18] = Toxicity in CD1 mouse assessed as reduction in food consumption at 80 mg/kg/day, ip administered thrice weekly and observed at day 5 to 7; assay type: organism-based; conditions: in vivo, 72 h, time 3 day; in short: as §1
[19] = Toxicity in CD1 mouse assessed as decrease in body weight at 80 mg/kg/day, ip administered thrice weekly and observed at day 5 to 7; assay type: organism-based; conditions: in vivo, 72 h, time 3 day; in short: as §1
[20] = Toxicity in CD1 mouse assessed as effect on RDW-CV at 80 mg/kg/day, ip administered thrice weekly by hematology analyzer; assay type: organism-based; conditions: in vivo, 72 h, time 3 day; in short: as §1
[21] = test system: U-87 MG; assay: Antiproliferative activity against human U87 cells assessed as reduction in cell viability incubated for 48 hrs by MTT assay; assay type: functional, cell-based, U-87MG ATCC; in short: as §2
[22] = Toxicity in CD1 mouse assessed as effect on basophil count at 80 mg/kg/day, ip administered thrice weekly by hematology analyzer; assay type: organism-based; conditions: in vivo, 72 h, time 3 day; in short: as §1
[23] = Dissociation constant, pKa of the compound; assay type: physicochemical
[24] = Toxicity in CD1 mouse assessed as acute pain at 80 mg/kg/day, ip administered thrice weekly and measured at day 10; assay type: organism-based; conditions: in vivo, 72 h, time 3 day; in short: as §1
[25] = Toxicity in CD1 mouse assessed as decrease in body weight at 80 mg/kg/day, ip administered thrice weekly and measured at day 10; assay type: organism-based; conditions: in vivo, 72 h, time 3 day; in short: as §1
[26] = biological target: Heat shock protein beta-1 (Homo sapiens) (UniProt P04792); conditions: T98G, dose 10.0 nM, time 12.0 hrs
Heat shock protein beta-1 (Homo sapiens), sequence (P04792 whole entry): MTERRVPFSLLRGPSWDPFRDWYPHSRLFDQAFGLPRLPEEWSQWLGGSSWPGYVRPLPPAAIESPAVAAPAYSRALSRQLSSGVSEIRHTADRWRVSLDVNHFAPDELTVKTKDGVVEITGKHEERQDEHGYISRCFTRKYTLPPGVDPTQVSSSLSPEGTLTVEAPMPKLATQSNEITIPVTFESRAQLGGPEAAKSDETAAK

| Structure (SMILES) | Activity [1] | Activity [2] | Activity [3] | Activity [4] | Activity [5] | Activity [6] | IC50 [7] [nM] | Activity [8] | Activity [9] | Activity [10] | Activity [11] | Activity [12] | Activity [13] | IC50 [14] [nM] | Activity [15] | IC50 [16] [nM] | Activity [17] | Activity [18] | Activity [19] | IC50 [21] [nM] | also measured |
| --- | --- | --- | --- | --- | --- | --- | --- | --- | --- | --- | --- | --- | --- | --- | --- | --- | --- | --- | --- | --- | --- |
| COc1ccc(C(=O)Nc2ccc(N(C)S(C)(=O)=O)c(OCc3cc(OC)ccc3OC)c2)cc1 | Toxic | Non-Toxic | Non-Toxic | Non-Toxic | Non-Toxic | Non-Toxic | 1.85 | Non-Toxic | Non-Toxic | Non-Toxic | Non-Toxic | Non-Toxic | Non-Toxic | 1.57 | Non-Toxic | 3.13 | Non-Toxic | Toxic | Toxic | 3.05 | Activity [20]: Non-Toxic; Activity [22]: Non-Toxic |
| CS(=O)(=O)Nc1ccc([N+](=O)[O-])cc1Oc1ccccc1 [NIMESULIDE] | – | – | – | – | – | – | – | – | – | – | – | – | – | – | – | – | – | – | – | – | pKa [23]: 5.93 |
| CCS(=O)(=O)Nc1ccc(NC(=O)c2ccc(OC)cc2)cc1OCc1cc(OC)ccc1OC | – | – | – | – | – | – | 4.87 | – | – | – | – | – | – | 6.39 | – | 11.9 | – | – | Non-Toxic | 6.74 | Activity [24]: Non-Toxic; Activity [25]: Non-Toxic |
| C[C@]12CCC(=O)C[C@@H]1CC[C@@H]1[C@@H]2CC[C@]2(C)[C@@H](O)CC[C@@H]12 | – | – | – | – | – | – | – | – | – | – | – | – | – | – | – | – | – | – | – | – | inhibition [26]: inactive |
| CCS(=O)(=O)N(C)c1ccc(NC(=O)c2ccc(OC)cc2)cc1OCc1cc(OC)ccc1OC | Toxic | Non-Toxic | Non-Toxic | Non-Toxic | Non-Toxic | Non-Toxic | 5.71 | Non-Toxic | Non-Toxic | Non-Toxic | Non-Toxic | Non-Toxic | Non-Toxic | 6.97 | Non-Toxic | 8.21 | Non-Toxic | Toxic | Toxic | 7.83 | Activity [20]: Non-Toxic; Activity [22]: Non-Toxic |
